# NPY-Y1 PAM-ag: human NPY-Y1 potentiation or agonism, primary screen; NPY-Y1 expressing cells, potentiator/agonist activation; activation, % at 3.6 µM; 220,000 tested, 0.37% active; in the data active = activation above about 33%, passing the limit was not always enough;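 note: cells stimulated with NPY at EC10 then isoproterenol at EC100; 0% = low agonist plus stimulus and 100% = saturating agonist plus stimulus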
# Target sequence (P25929 whole entry, looked up): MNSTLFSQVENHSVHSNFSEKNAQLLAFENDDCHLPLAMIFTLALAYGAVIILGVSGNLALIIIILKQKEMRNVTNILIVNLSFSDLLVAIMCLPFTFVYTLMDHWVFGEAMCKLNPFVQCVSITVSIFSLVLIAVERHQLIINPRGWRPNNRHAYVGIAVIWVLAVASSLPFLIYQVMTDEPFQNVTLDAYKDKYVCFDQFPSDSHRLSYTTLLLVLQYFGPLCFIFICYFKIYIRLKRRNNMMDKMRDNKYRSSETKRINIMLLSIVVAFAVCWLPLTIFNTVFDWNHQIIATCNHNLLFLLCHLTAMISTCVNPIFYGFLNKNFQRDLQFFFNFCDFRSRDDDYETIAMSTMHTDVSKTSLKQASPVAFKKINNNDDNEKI
# NPY-Y2 antag: antagonists of human neuropeptide Y receptor Y2. P49146. 140,000 tested, 0.99% active. NPY-Y2 expressing cells, antagonist mode. AID 793. inhibition, % at 2.7 µM;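 note: 0% = vehicle with agonist challenge and 100% = reference antagonist with challenge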
# NPY-Y2 PAM-ag: human NPY-Y2 potentiation or agonism, primary screen | AID 1359 | activation, % at 3.6 µM | cells expressing NPY-Y2, potentiator/agonist read-out | P49146 | 220,000 tested, 0.45% active; in the data active = activation above about 27%;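 note: cells stimulated with NPY near EC25 plus isoproterenol at EC100; 0% = vehicle plus submaximal agonist and 100% = vehicle plus saturating agonist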
# NPY-Y1 antag: blocks the human neuropeptide Y Y1 receptor; P25929; 200,000 tested, 1% active; inhibition, % at 3.6 µM; HEK293-CNG Y1 cells, membrane potential fluorescence; NPY at EC95, then isoproterenol;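 active = inhibition above the campaign mean inhibition of all tested compounds plus 3 SD, cut at about 20% in these data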;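 note: 0% = DMSO wells given NPY plus isoproterenol and 100% = isoproterenol alone without NPY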
#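 Test system – HEK293 Y1/CNG channel cell line · Also added – NPY agonist 25 nM, then isoproterenol 1 µM plus Ro 20-1724 25 µM · Compound dosing – one concentration, 3.6 µM, in 0.4% DMSO · Schedule – compound incubation 1 h at room temperature, readout 45 min post-stimulation · Technique – fluorescence, membrane potential probe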
# NPY-Y1 ant conf: human NPY-Y1 antagonism, confirmation; inhibition, % at 3.6 µM; shares compounds with NPY-Y1 antag; AID 1254; HEK293-CNG NPY-Y1, membrane potential fluorescence, cAMP; NPY challenge against isoproterenol-raised cAMP; 1,200 tested, 21% active; in the data active = inhibition above about 20%;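 note: 0% = vehicle with agonist plus stimulus and 100% = stimulus alone without agonist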
# NPY-Y2 antag ct: antagonizes human NPY-Y2, counter-screen to NPY-Y1 antagonists; AID 1255; shares compounds with NPY-Y1 antag; 1,200 tested, 28% active; inhibition, % at 3.6 µM; HEK293 NPY-Y2 CNG membrane potential fluorescence, antagonism; cells given NPY, then isoproterenol;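 note: 0% = DMSO with agonist challenge and 100% = reference antagonist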
# * hit, by the source's call; . = no result given. Only some compounds are listed: those with a hit (about 1.9% of all), similar ones and a draw of the others. Cut-off read from the data, not from the text of the source, unless noted: active = inhibition above about 17%; inactive = the rest.
SMILES,NPY-Y1 PAM-ag,NPY-Y2 antag,NPY-Y2 PAM-ag,NPY-Y1 antag,NPY-Y1 ant conf,NPY-Y2 antag ct
CCC(=O)Nc1cc(C)c(NC(=O)c2ccccc2OC)cn1,-8,1,6,2,.,.
COc1ccc(-n2cc(CNC3CCN(C)CC3)c(-c3cccc(F)c3)n2)cc1,-20,.,-41,22*,17,24*
CC12CCC(C(=O)NCc3cccnc3)(OC1=O)C2(C)C (stereo not given),-3,2,-20,4,.,.
COc1ccc(CC2(CO)CCN(Cc3ccncc3)CC2)cc1,-24,.,1,0,.,.
Cc1ccc(OCCN2CCN(c3nc(NCc4ccco4)c4ccccc4n3)CC2)cc1,-58,30*,-7,34*,.,.
O=C(CN1C(=O)C2CC=CCC2C1=O)Nc1nnc(SCc2c(Cl)cccc2Cl)s1 (stereo not given),-1,5,6,3,.,.
O=C(COC(=O)CCSc1ccc(Cl)cc1)NCc1ccccc1,-26,15,-12,22*,8,10
CCOC(=O)c1c(-c2ccc(OC)cc2)csc1/N=C/C1=C(O)CCCC1=O,-17,0,-2,-4,.,.
Cc1ccc(/C=C(\CCC(=O)O)c2nc3ccccc3s2)cc1[N+](=O)[O-],-22,15,-26,18,.,.
Cn1c(-c2ccc3c(c2)OCO3)cnc1NCc1cccc(Cl)c1,-6,10,-18,34*,12,12
Cc1cc(C(=O)OCCN2C(=O)c3ccccc3C2=O)c2ccccc2n1,1,5,-4,24*,1,5
Cc1ccccc1-n1c(C)nnc1SCC(=O)N(C)C1CCS(=O)(=O)C1 (stereo not given),6,.,-17,5,.,.
COc1ccccc1/C=C/C(=O)OCC(=O)NCCC1=CCCCC1,-29,.,-19,10,.,.
CC1CCCCC1NC(=O)CN1C(=O)NC(Cc2ccccc2)(Cc2ccccc2)C1=O (stereo not given),-37,16,-25,24*,31*,28*
CCc1cccc(CC)c1NC(=O)C(NS(=O)(=O)c1cccs1)c1ccccc1 (stereo not given),-41,13,7,23*,23*,10
O=C(NC1CCCCC1)C(c1ccncc1)N(Cc1ccc2c(c1)OCO2)C(=O)c1cnsn1 (stereo not given),-24,11,-7,25*,28*,17
COc1cc(S(=O)(=O)N(Cc2ccccc2)Cc2ccccn2)ccc1-n1cnnn1,-13,0,-13,4,.,.
COC(=O)c1cc(-c2ccc(Br)cc2)on1,-49,15,-44,23*,12,17*
COc1ccccc1CC1S/C(=N/N=C/c2ccco2)NC1=O (stereo not given),4,.,-2,3,.,.
O=C(O)c1cc([N+](=O)[O-])ccc1N1CCCCC1,-34,0,-13,2,.,.
N#Cc1c(N)nc2c(c1-c1ccc(F)cc1)c(=O)nc1sccn12,2,.,2,47*,-1,4
Cc1ccc(S(=O)(=O)N2CCNC(=O)CC2)cc1,-11,.,-6,-3,.,.
CCN1CC(CN(C)Cc2nc(-c3ccc(C(F)(F)F)cc3)oc2C)CC1=O (stereo not given),4,.,0,9,.,.
CCCn1nnc(NC(=O)C(C)Oc2ccc(Cl)cc2Cl)n1 (stereo not given),9,1,-26,4,.,.
CCCCN(C)C(=O)c1nc2ccccn2c1CN1CCN(C/C=C/c2ccccc2)CC1,-2,.,-15,26*,18,10
SMILES,NPY-Y1 PAM-ag,NPY-Y2 antag,NPY-Y2 PAM-ag,NPY-Y1 antag,NPY-Y1 ant conf,NPY-Y2 antag ct
CCc1ccc(NC(=O)c2cc(C)on2)cc1,1,0,-5,-2,.,.
CCC(C)n1c(=S)[nH]c2c(sc3ccc([N+](=O)[O-])cc32)c1=O (stereo not given),-13,2,-10,0,.,.
Cc1ccccc1CSCCNC(=O)CSCc1ccc([N+](=O)[O-])cc1,-19,6,-4,20*,2,8
CC(C)(C)C(=O)COC(=O)c1cc(-c2cccnc2)nc2ccccc12,-11,.,-11,3,.,.
CCc1ccc(CNCc2ccc(OCC(O)CN(C)Cc3ccccc3)cc2)nc1 (stereo not given),-7,.,-19,26*,17,27*
O=C(NCCc1ccccc1)c1ccc(NCC2CCCO2)c([N+](=O)[O-])c1 (stereo not given),-8,.,11,-6,.,.
COc1ccccc1NC(=O)Cc1noc(CSc2cc(C)c3ccccc3n2)n1,-27,13,-18,20*,9,7
C/C(=N\Nc1nc(C)c(C)s1)c1ccc([N+](=O)[O-])cc1,26,.,20,38*,42*,54*
O=C(Nc1ccccc1N1CCCCC1)c1ccccc1F,-12,5,2,9,.,.
COc1ccccc1CCNC(=O)CSc1ccc(-c2ccco2)nn1,-16,.,1,22*,2,2
CCc1cccc(CC)c1NC(=O)Cn1c(-c2ccc(F)cc2)noc1=O,-7,.,-12,30*,17,6
Cc1ccc(-n2c(-c3ccccc3)c[n+]3c2CCc2ccccc2-3)c(C)c1,-24,.,9,58*,32*,15
O=S(=O)(c1cccc(NC(=S)N2CCN(c3ccc(F)cc3)CC2)c1)C(F)F,9,-2,9,-10,.,.
CCCCCCCC(=O)NN=C1CCN(Cc2ccccc2)CC1,-49,3,-26,3,.,.
O=C1N(c2ccccc2)C[C@@H]2C[C@@H](c3cc4ccccc4o3)N3CCC[C@@]123,-8,.,-5,27*,18,12
CCCn1nc(NS(C)(=O)=O)c2cc3cccc(C)c3nc21,-29,12,-34,27*,15,15
COc1ccc(Oc2cn[nH]c2-c2ccc(O)cc2O)cc1,-34,3,6,61*,40*,2
CCOC(=O)C1=C(c2ccccc2)NC(SCC(=O)Nc2cccc(C)c2)=C(C#N)C1c1ccco1 (stereo not given),-14,7,-17,10,.,.
CCC(C)(C(=O)NC1CCCC1)N(Cc1ccco1)C(=O)Cc1cccs1 (stereo not given),-2,7,-7,49*,22*,12
CCc1ccc2[nH]c(=O)c(CN(CCN(CC)CC)C(=S)NCc3ccco3)cc2c1,-30,.,-31,22*,14,14
O=c1[nH]c(/C=C/c2cccnc2)c([N+](=O)[O-])c(=O)[nH]1,16,.,26,-8,.,.
CC(=O)N1CCN(c2ccccc2NC(=O)COc2cc(C)ccc2C(C)C)CC1,-28,13,-1,22*,10,9
COc1ccc(C(=O)C2CCCN(Cc3cccn3-c3ccc(Cl)cn3)C2)c(OC)c1 (stereo not given),-26,.,7,50*,29*,31*
COc1ccc(-c2nc(CN3CCN(c4cc(C)nc(C)c4)CC3)c(C)o2)c2ccccc12,-23,.,-9,23*,15,29*

# Screens as filed in PubChem.
